# Marks after values point to notes of the source that are not given here.
# Test: Pharmacokinetics of CK and its metabolite 20
# Format: in vivo, healthy Chinese volunteers
# Procedure, shortened: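 Healthy adults given one oral tablet dose fasting (overnight, or 10 h in a crossover food-effect arm); 30 subjects from the 100/200/400 mg groups were pooled with 24 from 200 mg fasting periods. Plasma was stored at −70°C, extracted with MTBE plus internal standards and assayed by LC-MS/MS. Cmax was observed and AUClast calculated by linear trapezoid, each divided by dose. The metabolite/parent ratio was also calculated. Genotyping used Sequenom MassARRAY, and log-transformed values were compared by one-way ANOVA.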
compound,measurement,setting,value
"CC(C)=CCC[C@](C)(O)[C@H]1CC[C@]2(C)[C@@H]1[C@H](O)C[C@@H]1[C@@]3(C)CC[C@H](O)C(C)(C)[C@@H]3CC[C@]12C [20(S)-PPD, 20(S)-protopanaxadiol]",20(S)-PPD AUClast/D,"CFTR rs2106155 CC, mean (SD)",0.76 (0.87)
same,20(S)-PPD Cmax/D,"CFTR rs2106155 CC, mean (SD)",0.02 (0.02)
same,Ratio 20(S)-PPD/CK AUClast/D,"CFTR rs2106155 CC, mean (SD)",3.73 (6.73) %
same,Ratio 20(S)-PPD/CK Cmax/D,"CFTR rs2106155 CC, mean (SD)",0.80 (1.29) %
same,20(S)-PPD AUClast/D,"CFTR rs2237726 CC, mean (SD)",0.72 (0.85)
same,20(S)-PPD Cmax/D,"CFTR rs2237726 CC, mean (SD)",0.02 (0.02)
same,Ratio 20(S)-PPD/CK AUClast/D,"CFTR rs2237726 CC, mean (SD)",3.53 (6.59) %
same,Ratio 20(S)-PPD/CK Cmax/D,"CFTR rs2237726 CC, mean (SD)",0.80 (1.27) %
same,20(S)-PPD AUClast/D,"CFTR rs2237726 CT, mean (SD)",0.84 (0.78)
same,20(S)-PPD Cmax/D,"CFTR rs2237726 CT, mean (SD)",0.03 (0.03)
same,Ratio 20(S)-PPD/CK AUClast/D,"CFTR rs2237726 CT, mean (SD)",4.43 (5.17) %
same,Ratio 20(S)-PPD/CK Cmax/D,"CFTR rs2237726 CT, mean (SD)",1.42 (2.13) %
same,20(S)-PPD AUClast/D,"CFTR rs2237726 TT, mean (SD)",1.10 (0.47)
same,20(S)-PPD Cmax/D,"CFTR rs2237726 TT, mean (SD)",0.03 (0.02)
same,Ratio 20(S)-PPD/CK AUClast/D,"CFTR rs2237726 TT, mean (SD)",7.40 (10.14) %
same,Ratio 20(S)-PPD/CK Cmax/D,"CFTR rs2237726 TT, mean (SD)",1.63 (2.04) %
same,20(S)-PPD AUClast/D,"CFTR rs4148711 AA, mean (SD)",0.97 (0.49)
same,20(S)-PPD Cmax/D,"CFTR rs4148711 AA, mean (SD)",0.04 (0.02)
same,Ratio 20(S)-PPD/CK AUClast/D,"CFTR rs4148711 AA, mean (SD)",5.87 (7.37) %
same,Ratio 20(S)-PPD/CK Cmax/D,"CFTR rs4148711 AA, mean (SD)",1.40 (1.51) %
same,20(S)-PPD AUClast/D,"CFTR rs4148711 AT, mean (SD)",0.90 (0.98)
same,20(S)-PPD Cmax/D,"CFTR rs4148711 AT, mean (SD)",0.03 (0.04)
same,Ratio 20(S)-PPD/CK AUClast/D,"CFTR rs4148711 AT, mean (SD)",4.70 (7.26) %
same,Ratio 20(S)-PPD/CK Cmax/D,"CFTR rs4148711 AT, mean (SD)",1.40 (2.23) %
same,20(S)-PPD AUClast/D,"CFTR rs4148711 TT, mean (SD)",0.63 (0.57)
same,20(S)-PPD Cmax/D,"CFTR rs4148711 TT, mean (SD)",0.02 (0.02)
same,Ratio 20(S)-PPD/CK AUClast/D,"CFTR rs4148711 TT, mean (SD)",2.87 (3.42) %
same,Ratio 20(S)-PPD/CK Cmax/D,"CFTR rs4148711 TT, mean (SD)",0.66 (0.71) %
same,20(S)-PPD AUClast/D,"NR1I2 rs1464602 AA, mean (SD)",0.69 (0.50)
same,20(S)-PPD Cmax/D,"NR1I2 rs1464602 AA, mean (SD)",0.02 (0.02)
same,Ratio 20(S)-PPD/CK AUClast/D,"NR1I2 rs1464602 AA, mean (SD)",3.33 (3.32) %
same,Ratio 20(S)-PPD/CK Cmax/D,"NR1I2 rs1464602 AA, mean (SD)",0.85 (0.79) %
same,20(S)-PPD AUClast/D,"NR1I2 rs1464602 AG, mean (SD)",0.85 (0.89)
same,20(S)-PPD Cmax/D,"NR1I2 rs1464602 AG, mean (SD)",0.03 (0.03)
same,Ratio 20(S)-PPD/CK AUClast/D,"NR1I2 rs1464602 AG, mean (SD)",3.45 (6.88) %
same,Ratio 20(S)-PPD/CK Cmax/D,"NR1I2 rs1464602 AG, mean (SD)",0.80 (1.32) %
same,20(S)-PPD AUClast/D,"NR1I2 rs1464602 GG, mean (SD)",1.09 (1.05)
same,20(S)-PPD Cmax/D,"NR1I2 rs1464602 GG, mean (SD)",0.04 (0.04)
same,Ratio 20(S)-PPD/CK AUClast/D,"NR1I2 rs1464602 GG, mean (SD)",7.81 (8.88) %
same,Ratio 20(S)-PPD/CK Cmax/D,"NR1I2 rs1464602 GG, mean (SD)",2.40 (3.04) %
same,20(S)-PPD AUClast/D,"NR1I2 rs1523127 AA, mean (SD)",0.87 (0.86)
same,20(S)-PPD Cmax/D,"NR1I2 rs1523127 AA, mean (SD)",0.03 (0.03)
same,Ratio 20(S)-PPD/CK AUClast/D,"NR1I2 rs1523127 AA, mean (SD)",4.60 (7.04) %
same,Ratio 20(S)-PPD/CK Cmax/D,"NR1I2 rs1523127 AA, mean (SD)",1.27 (1.98) %
same,20(S)-PPD AUClast/D,"NR1I2 rs1523127 CA, mean (SD)",0.73 (0.52)
same,20(S)-PPD Cmax/D,"NR1I2 rs1523127 CA, mean (SD)",0.02 (0.02)
same,Ratio 20(S)-PPD/CK AUClast/D,"NR1I2 rs1523127 CA, mean (SD)",3.64 (3.52) %
same,Ratio 20(S)-PPD/CK Cmax/D,"NR1I2 rs1523127 CA, mean (SD)",0.87 (0.80) %
same,20(S)-PPD AUClast/D,"NR1I2 rs1523127 CC, n = 1",0.32 (−) ^2)
same,20(S)-PPD Cmax/D,"NR1I2 rs1523127 CC, n = 1",0.01 (−) ^2)
same,Ratio 20(S)-PPD/CK AUClast/D,"NR1I2 rs1523127 CC, n = 1",1.14 (−) ^2) %
same,Ratio 20(S)-PPD/CK Cmax/D,"NR1I2 rs1523127 CC, n = 1",0.22 (−) ^2) %
same,20(S)-PPD AUClast/D,"NR1I2 rs2276707 CC, mean (SD)",0.79 (0.54)
same,20(S)-PPD Cmax/D,"NR1I2 rs2276707 CC, mean (SD)",0.03 (0.02)
same,Ratio 20(S)-PPD/CK AUClast/D,"NR1I2 rs2276707 CC, mean (SD)",5.07 (6.48) %
same,Ratio 20(S)-PPD/CK Cmax/D,"NR1I2 rs2276707 CC, mean (SD)",1.15 (1.37) %
same,20(S)-PPD AUClast/D,"NR1I2 rs2276707 CT, mean (SD)",0.79 (0.77)
same,20(S)-PPD Cmax/D,"NR1I2 rs2276707 CT, mean (SD)",0.03 (0.03)
same,Ratio 20(S)-PPD/CK AUClast/D,"NR1I2 rs2276707 CT, mean (SD)",3.49 (4.74) %
same,Ratio 20(S)-PPD/CK Cmax/D,"NR1I2 rs2276707 CT, mean (SD)",1.12 (1.87) %
same,20(S)-PPD AUClast/D,"NR1I2 rs2276707 TT, mean (SD)",1.04 (1.19)
same,20(S)-PPD Cmax/D,"NR1I2 rs2276707 TT, mean (SD)",0.03 (0.03)
same,Ratio 20(S)-PPD/CK AUClast/D,"NR1I2 rs2276707 TT, mean (SD)",5.91 (10.37) %
same,Ratio 20(S)-PPD/CK Cmax/D,"NR1I2 rs2276707 TT, mean (SD)",1.27 (1.99) %
same,20(S)-PPD AUClast/D,"NR1I2 rs2472682 AA, mean (SD)",1.08 (1.14)
same,20(S)-PPD Cmax/D,"NR1I2 rs2472682 AA, mean (SD)",0.04 (0.04)
same,Ratio 20(S)-PPD/CK AUClast/D,"NR1I2 rs2472682 AA, mean (SD)",7.47 (9.73) %
same,Ratio 20(S)-PPD/CK Cmax/D,"NR1I2 rs2472682 AA, mean (SD)",2.06 (2.76) %
same,20(S)-PPD AUClast/D,"NR1I2 rs2472682 CA, mean (SD)",0.66 (0.50)
same,20(S)-PPD Cmax/D,"NR1I2 rs2472682 CA, mean (SD)",0.02 (0.02)
same,Ratio 20(S)-PPD/CK AUClast/D,"NR1I2 rs2472682 CA, mean (SD)",2.12 (1.73) %
same,Ratio 20(S)-PPD/CK Cmax/D,"NR1I2 rs2472682 CA, mean (SD)",0.59 (0.51) %
same,20(S)-PPD AUClast/D,"NR1I2 rs2472682 CC, mean (SD)",0.87 (0.59)
same,20(S)-PPD Cmax/D,"NR1I2 rs2472682 CC, mean (SD)",0.03 (0.02)
same,Ratio 20(S)-PPD/CK AUClast/D,"NR1I2 rs2472682 CC, mean (SD)",5.01 (4.45) %
same,Ratio 20(S)-PPD/CK Cmax/D,"NR1I2 rs2472682 CC, mean (SD)",1.17 (0.97) %
same,20(S)-PPD AUClast/D,"NR1I2 rs6785049 AA, mean (SD)",0.75 (0.59)
same,20(S)-PPD Cmax/D,"NR1I2 rs6785049 AA, mean (SD)",0.03 (0.02)
same,Ratio 20(S)-PPD/CK AUClast/D,"NR1I2 rs6785049 AA, mean (SD)",5.90 (7.79) %
same,Ratio 20(S)-PPD/CK Cmax/D,"NR1I2 rs6785049 AA, mean (SD)",1.37 (1.63) %
same,20(S)-PPD AUClast/D,"NR1I2 rs6785049 AG, mean (SD)",0.72 (0.54)
same,20(S)-PPD Cmax/D,"NR1I2 rs6785049 AG, mean (SD)",0.03 (0.02)
same,Ratio 20(S)-PPD/CK AUClast/D,"NR1I2 rs6785049 AG, mean (SD)",2.64 (2.47) %
same,Ratio 20(S)-PPD/CK Cmax/D,"NR1I2 rs6785049 AG, mean (SD)",0.69 (0.58) %
same,20(S)-PPD AUClast/D,"NR1I2 rs6785049 GG, mean (SD)",1.11 (1.21)
same,20(S)-PPD Cmax/D,"NR1I2 rs6785049 GG, mean (SD)",0.04 (0.04)
same,Ratio 20(S)-PPD/CK AUClast/D,"NR1I2 rs6785049 GG, mean (SD)",6.66 (9.43) %
same,Ratio 20(S)-PPD/CK Cmax/D,"NR1I2 rs6785049 GG, mean (SD)",1.98 (2.90) %
same,20(S)-PPD AUClast/D,"NR1I2 rs7643645 AA, mean (SD)",0.95 (0.87)
same,20(S)-PPD Cmax/D,"NR1I2 rs7643645 AA, mean (SD)",0.03 (0.03)
same,Ratio 20(S)-PPD/CK AUClast/D,"NR1I2 rs7643645 AA, mean (SD)",5.31 (8.06) %
same,Ratio 20(S)-PPD/CK Cmax/D,"NR1I2 rs7643645 AA, mean (SD)",1.16 (1.57) %
same,20(S)-PPD AUClast/D,"NR1I2 rs7643645 AG, mean (SD)",0.66 (0.76)
same,20(S)-PPD Cmax/D,"NR1I2 rs7643645 AG, mean (SD)",0.03 (0.03)
same,Ratio 20(S)-PPD/CK AUClast/D,"NR1I2 rs7643645 AG, mean (SD)",3.34 (5.02) %
same,Ratio 20(S)-PPD/CK Cmax/D,"NR1I2 rs7643645 AG, mean (SD)",1.21 (2.09) %
same,20(S)-PPD AUClast/D,"NR1I2 rs7643645 GG, mean (SD)",1.14 (0.42)
same,20(S)-PPD Cmax/D,"NR1I2 rs7643645 GG, mean (SD)",0.04 (0.02)
same,Ratio 20(S)-PPD/CK AUClast/D,"NR1I2 rs7643645 GG, mean (SD)",4.98 (4.18) %
same,Ratio 20(S)-PPD/CK Cmax/D,"NR1I2 rs7643645 GG, mean (SD)",1.03 (0.83) %
